This note sets out measurements from article PMC9999367 (RSC Advances, 2023).

As usually defined, the Cmax is the peak of the concentration-time curve. A word on the MRT: it is the average time that molecules of a dose stay in the body. As usually defined, the Tmax is the time from dosing to the highest level. The term half-life denotes the time needed for the level to fall by half in the phase considered. A low value points to fast loss.

Data set [1] can be described thus: Stability studies of DUV in human plasma samples. Type of data set: in vitro ADME. The gist of the method:
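Blank human plasma was spiked at 15, 150 and 400 ng mL−1 with internal standard at 200 ng mL−1. Exposures: ~48 h in the autosampler, ~6 h at room temperature, three −80 °C/room-temperature freeze–thaw cycles, or 60 days at −80 °C. Samples were precipitated with an equal volume of mobile phase, vortexed, spun, filtered and run by C18 UPLC-ESI-MRM. Mean of 3.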

Data set [2] in a line: Stability of stock and working standard solutions at refrigerated conditions. Particulars: for Recovery (%): 30 days at 8 °C; for stability of stock solutions (1 mg mL^−1): refrigerator (8 °C), at least one month, DMSO/acetonitrile. Type of data set: physicochemical. The gist of the method:
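Stocks were made at 1 mg mL−1: analyte dissolved in 1 mL DMSO, made up with acetonitrile. They were held refrigerated at 8 °C. Working solutions were diluted in acetonitrile to 5–500 ng mL−1, with internal standard at 200 ng mL−1.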

Data set [3] is described as follows: Pharmacokinetic study in rats after single oral dose of DUV. The data set is classed as in vivo, Wistar rat. The gist of the method: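 Male Wistar rats (250 ± 30 g), acclimatised 7 days and fasted 12 h with free water, got one oral gavage dose of 25 mg kg−1 in 1% DMSO/saline. About 300 µL heparinised blood was drawn predose and at 0.25–12 h. Plasma was spun at 4500 rpm, 4 °C, 30 min, stored at −20 °C, then quantified by UPLC-ESI-MS/MS. Non-compartmental analysis, 5 rats.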

Where [4] appears, read: male, Wistar, rat, plasma, po, 25 mg/kg.
The mark [5] stands for this setting: rat plasma, single oral 25 mg kg^−1, mean of 5.

Consider `C[C@H](Nc1ncnc2nc[nH]c12)c1cc2cccc(Cl)c2c(=O)n1-c1ccccc1` [DUV, 8-chloro-2-phenyl-3-[(1S)-1-(7H-purin-6-ylamino)ethyl]isoquinolin-1-one], for which the “Recovery (%)” value in data set [1] (60 days at −80 °C, spiked conc. 5 ng mL^−1, mean of 3) is listed as 101.51%; in data set [1] (60 days at −80 °C, spiked conc. 15 ng mL^−1, mean of 3), 99.84%; in data set [1] (60 days at −80 °C, spiked conc. 150 ng mL^−1, mean of 3), 101.19%; in data set [1] (60 days at −80 °C, spiked conc. 400 ng mL^−1, mean of 3), 99.87%; in data set [1] (Autosampler (48 h), spiked conc. 5 ng mL^−1, mean of 3), 100.12%; in data set [1] (Autosampler (48 h), spiked conc. 15 ng mL^−1, mean of 3), 95.89%. Further, the “Recovery (%)” value in data set [1] (Autosampler (48 h), spiked conc. 150 ng mL^−1, mean of 3) was 98.42%; in data set [1] (Autosampler (48 h), spiked conc. 400 ng mL^−1, mean of 3), 103.28%; in data set [1] (Bench top (6 h), room temperature, spiked conc. 5 ng mL^−1, mean of 3), 99.52%; in data set [1] (Bench top (6 h), room temperature, spiked conc. 15 ng mL^−1, mean of 3) it was 100.21%; in data set [1] (Bench top (6 h), room temperature, spiked conc. 150 ng mL^−1, mean of 3), 101.43%; in data set [1] (Bench top (6 h), room temperature, spiked conc. 400 ng mL^−1, mean of 3), 99.26%. Also, the “Recovery (%)” value was found to be 96.94% in data set [2] (spiked conc. 5 ng mL^−1, mean of 3); 103.24% in data set [2] (spiked conc. 15 ng mL^−1, mean of 3); 101.02% in data set [2] (spiked conc. 150 ng mL^−1, mean of 3); 96.27% in data set [2] (spiked conc. 400 ng mL^−1, mean of 3). In data set [1] (autosampler storage settings), the “time stable under autosampler storage settings” value is not below 48 h. Besides, in data set [1] (human, human plasma (spiked QC samples)), the recovery was in the range of 95.9 to 103%. In addition, the “time stable in plasma samples on the bench” value in data set [1] (room temperature, bench) is on record as “at least 6 hours”. Besides, in data set [1] (three freeze–thaw cycles), the “stability during freeze–thaw cycles” value is on record as “stable”. Moreover, the “stability at long-term storage” value in data set [1] (−80 °C for 60 days) is given as “stable”. Besides, in data set [2] (30 days at refrigerated conditions (8 °C)), the “stability of stock and working standard solutions” value is “stable”. The “stability of stock solutions (1 mg mL^−1)” value in data set [2] is “stable”. The same compound registered a Cmax in data set [3] (setting [4]) of 3800 ng/mL. In addition, the MRT in data set [3] (setting [4]) turned out to be 1.04 h. The Tmax in data set [3] (setting [4]) was found to be 1.83 h. Besides, in data set [3] (setting [4]), the half-life is 0.72 h. This compound also gave a k el in data set [3] (setting [4]) of 0.000269 s⁻¹. Further, in data set [3] (setting [5]), the “Area under curve ration (AUC0–t/AUC0–∞)” value is reported as 95.69%. Besides, in data set [3] (setting [5]), the “Clearance (CL)” value is 14.2 mL/min/kg. The “Elimination half-life time (t1/2)” value in data set [3] (setting [5]) amounted to 0.72 h⁻¹. The “Volume of distribution (Vd)” value in data set [3] (setting [5]) is 0.88 L/kg.

Take `Cc1cc(Nc2ncc(Cl)c(Nc3ccccc3S(=O)(=O)C(C)C)n2)c(OC(C)C)cc1C1CCNCC1` [CRB, Ceritinib]: the “stability of stock solutions (1 mg mL^−1)” value in data set [2] is on record as “stable”.
